Many of the other results were omitted from the sample, so hits are more common in it than they were.
UPR CHOP act: activators of apoptotic arm of unfolded protein response (CHOP) | CHO-CHOP luciferase reporter, UPR activation, luminescence; percent of tunicamycin response over DMSO baseline | activation, % at 10 µM | 0.34% of 330,000 active | AID 449763;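 active means at 10 µM dose, activation of 40% or more, normalized to positive control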;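 further: 100% = tunicamycin at 10 µg/mL and 0% = DMSO alone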
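Assay system: CHO-CHOP cells, stable luciferase reporter of PERK-eIF2a-CHOP signalling / Buffer or medium: F12 plus 10% serum / Compound dosing: one dose, 10 µM in 0.5% DMSO / Times: 6 h compound treatment, 37 °C / Technique: luciferase luminescence / Read-out: % reporter activation, DMSO baseline versus tunicamycin full activation / Benchmarks: tunicamycin and DMSO controls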
TLR4 MyD88 comp: blocks binding of human TLR4 to MyD88. AID 861. HeLa CL3-4 TLR4/MyD88 BLA complementation, FRET ratio. inhibition, % at 8.4 µM. 0.18% of 200,000 active; in the data active means inhibition above about 25%;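 further: 0% = vehicle and 100% = reference inhibitor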
CHOP inh: inhibitors of CHOP induction in ER stress response | 3.8% of 220,000 active | inhibition, % at 10 µM | CHO-K1 CHOP-promoter luciferase, tunicamycin-induced, 15-18 h;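 active means compounds that reduced the stress-induced luciferase reporter signal by more than about 70% of percent inhibition, limit read from the data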;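 further: 0% = tunicamycin plus vehicle and 100% = wells without tunicamycin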
NOD2-RIPK2 inh: inhibitors of human NOD2-RIPK2 interaction; O43353; CHO BLA complementation NOD2-RIPK2, CCF4 ratio; inhibition, % at 4.98 µM; 0.38% of 360,000 active; AID 624267; in the data active means inhibition above about 21%;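 further: 0% = vehicle only and 100% = reference blocker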
TLR9-MyD88 block: blocks human TLR9 binding to MyD88. inhibition, % at 4.98 µM. Q9NR96+Q99836. CHO BLA complementation TLR9-MyD88, CCF4 FRET ratio. 0.21% of 340,000 active. AID 504734;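 active means inhibition above the mean over all tested compounds plus 3 SD, cut at about 21% in these data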;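 further: 0% = DMSO only wells and 100% = clavulanate BLA inhibitor control wells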
UPR XBP1 act: adaptive UPR (XBP1) activation. activation, % at 20 µM. 0.33% of 330,000 active. AID 463104. CHO-XBP1 luciferase reporter, IRE1-XBP1 UPR activation, luminescence; percent of tunicamycin response, DMSO as zero;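 active means versus positive control, 20 µM dose yields 30% or more activation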;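 further: 100% = tunicamycin at 10 µg/mL and 0% = DMSO only wells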
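Assay system: IRE1-XBP1 luciferase reporter CHO line. Input: 1000 cells/well. Buffer or medium: F12 with 10% serum. Doses: 20 µM, 1% DMSO. Times: overnight seeding at 37 °C, 6 h compound treatment at 37 °C. Technique: Steady-Glo luciferase glow luminescence, 10 min after reagent addition.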
* marks the source's active call; other numbers are inactive results.

For CC(Cl)=CCn1c(NCCc2ccccc2)nc2c1c(=O)n(C)c(=O)n2C the results were NOD2-RIPK2 inh -8.
For CCOc1ccc(N2C(=O)CC(SC(=NC)Nc3cccc(F)c3)C2=O)cc1 (stereo not given) the results were UPR CHOP act -1, TLR4 MyD88 comp 3, CHOP inh 9, NOD2-RIPK2 inh 0, TLR9-MyD88 block -5 and UPR XBP1 act -3.
Screening C=C1c2nc3ccccc3n2C=C(c2ccc(C)cc2)N1c1ccccc1 returned NOD2-RIPK2 inh -4 and TLR9-MyD88 block -10.
`Cc1nn(-c2ccc(C(=O)Nc3nnc(C4CC4)s3)cc2)c(C)c1Cl` gave UPR CHOP act 3, TLR4 MyD88 comp 2, CHOP inh 73*, NOD2-RIPK2 inh -6, TLR9-MyD88 block -4 and UPR XBP1 act -3.
For C(=Nn1cnnc1)c1ccc2c(c1)CCC2 the results were NOD2-RIPK2 inh -3 and TLR9-MyD88 block -3.
`CCOc1cccc2cc(-c3cn4cc(C)ccc4n3)c(=O)oc12` gave UPR CHOP act -1, TLR4 MyD88 comp -3, CHOP inh 83*, NOD2-RIPK2 inh 7, TLR9-MyD88 block -3 and UPR XBP1 act 1.
`Cc1ccc([C@@H]2CC(=O)[C@@H]3CN(S(=O)(=O)c4ccc(C)cc4)[C@H](c4ccccc4)C[C@@H]3N2S(=O)(=O)c2ccc(C)cc2)cc1` gave NOD2-RIPK2 inh -12.
For CN1OC[C@@H]2CN(C(=S)Nc3ccc(C#N)cc3)[C@H](c3ccc(N4CCCCC4)cc3)C[C@@H]21 the results were NOD2-RIPK2 inh -8.
Screening CC1=C(C(=O)OC(C)C)C(c2cccc(F)c2)N2C(=O)C(C)SC2=N1 (stereo not given) returned UPR CHOP act -3, TLR4 MyD88 comp 0, CHOP inh 74*, NOD2-RIPK2 inh -12, TLR9-MyD88 block 4 and UPR XBP1 act -4.
Screening O=C(CN1CCCCC1)Nc1ccc(NC(=O)c2ccc(Cl)cc2)cc1Cl returned UPR CHOP act 2, TLR4 MyD88 comp 14, CHOP inh 85*, NOD2-RIPK2 inh -16, TLR9-MyD88 block 3 and UPR XBP1 act 18.
For CCCCn1c(NC(=O)CC)c(C#N)c2nc3ccccc3nc21 the results were UPR CHOP act -1, TLR4 MyD88 comp -9, CHOP inh 94*, NOD2-RIPK2 inh 6, TLR9-MyD88 block -2 and UPR XBP1 act 1.
CSc1ccccc1-c1cnc(NC(C)=O)cn1 was read as NOD2-RIPK2 inh -4.
Screening CCCCNC(=O)COC(=O)c1c2c(nc3ccccc13)CCC2 returned UPR CHOP act 1, NOD2-RIPK2 inh 2, TLR9-MyD88 block 3 and UPR XBP1 act -2.
`COC(=O)C(NC(=O)c1ccccc1)C(C)(C)SCc1ccccc1` (stereo not given) gave NOD2-RIPK2 inh 3 and TLR9-MyD88 block -3.
Cc1cccc(/C=C2\CCC(=C3SCCCS3)C2=O)c1 was read as UPR CHOP act -8, TLR4 MyD88 comp -6, CHOP inh 78*, NOD2-RIPK2 inh -7, TLR9-MyD88 block -4 and UPR XBP1 act -12.
For O=C(Nc1cccc(Cl)c1Cl)C1CC(=O)N(c2ccc(Br)cc2)C1 (stereo not given) the results were UPR CHOP act 0, TLR4 MyD88 comp 8, CHOP inh 78*, NOD2-RIPK2 inh -7, TLR9-MyD88 block -2 and UPR XBP1 act -2.
Screening O=C(NNC(=O)c1cc(-c2ccc(Cl)cc2Cl)nc2ccccc12)Nc1ccccc1 returned UPR CHOP act 3, TLR4 MyD88 comp -11, CHOP inh 96*, NOD2-RIPK2 inh -3, TLR9-MyD88 block 7 and UPR XBP1 act 5.
For Cc1onc(-c2ccccc2Cl)c1C(=O)Nc1nnc(-c2ccc(Cl)cc2Cl)s1 the results were UPR CHOP act 1, TLR4 MyD88 comp -12, CHOP inh 78*, NOD2-RIPK2 inh -7, TLR9-MyD88 block 1 and UPR XBP1 act -4.
For CC(C)(C)c1ccc(OCCCNCc2ccccc2)cc1 the results were UPR CHOP act -1, TLR4 MyD88 comp 6, CHOP inh 95*, NOD2-RIPK2 inh 4, TLR9-MyD88 block 1 and UPR XBP1 act -1.

Assay outcomes (PubChem BioAssay)
